One may read the GI50 as the concentration at which growth is held to half of that of the control.

GI50 and Activity data for 14 compounds are collected here from ChEMBL document CHEMBL1155482, “Synthesis, anticancer activity and apoptosis inducing ability of anthranilamide-PBD conjugates” (2010).

Molecules are shown by their SMILES. Counter-ions that a name gives are not always drawn. Active and inactive are the calls of the source. The calls are words filed in the database; no cut-off is given here.

One test has as its system A549. The test is described as follows: Cytotoxicity against human A549 cells after 48 hrs by SRB assay. The settings on record: A549, 48 h. Format: functional. The method in brief: (§1)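 Sulforhodamine B assay estimating cell density from cellular protein content, run on human cancer lines of lung, breast, oral, colon, cervix, ovary and prostate origin, with GI50 values derived.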

In a further test the test system is HOP-62. Nature of the test: Cytotoxicity against human HOP62 cells after 48 hrs by SRB assay. The test is classed as functional. The settings on record: HOP-62, 48 h. In outline:
as §1
A general note: In SRB staining, fixed cells bind dye roughly in proportion to their protein.

For another test, the system named is ZR-75-1. The test is described as follows: Cytotoxicity against human ZR-75-1 cells after 48 hrs by SRB assay. The test is classed as functional. The settings on record: ZR-75-1, 48 h. The method in brief:
as §1

A further test deals with MCF7. Nature of the test: Cytotoxicity against human MCF7 cells after 48 hrs by SRB assay. The test is classed as functional. The settings on record: MCF7, 48 h. The method in brief:
as §1

A short description of test [1]: Cytotoxicity against human DWD cells after 48 hrs by SRB assay. Format: functional. In outline: as §1
In a further test the test system is KB. Nature of the test: Cytotoxicity against human KB cells after 48 hrs by SRB assay. The test is classed as functional. In outline: as §1
The nature of test [2]: Cytotoxicity against human Gurav cells after 48 hrs by SRB assay. Format: functional. In outline:
as §1

In the next test the test system is PC-3. The test is described as follows: Cytotoxicity against human PC3 cells after 48 hrs by SRB assay. Format: functional. The settings on record: PC-3, 48 h. In outline: as §1
The test system of a further test is A2780. The test is described as follows: Cytotoxicity against human A2780 cells after 48 hrs by SRB assay. The test is classed as functional. The settings on record: A2780, 48 h. In outline: as §1
The subject of a further test is COLO 205. The test is described as follows: Cytotoxicity against human COLO205 cells after 48 hrs by SRB assay. Format: functional. The settings on record: COLO 205, 48 h. In outline:
as §1

For the next test, the system named is SiHa. The test is described as follows: Cytotoxicity against human SiHa cells after 48 hrs by SRB assay. Format: functional. The method in brief:
as §1

The test system of test [3] is A-375. Nature of the test: Cell cycle arrest in human A375 cells assessed as accumulation at S phase at 1 uM by FACS analysis. Format: functional. The method in brief: (§2)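 A375 cells were exposed to compound for 24 h, and cell cycle distribution was measured by FACS. The sub-G1 peak (labelled G0) was scored as the apoptotic cell percentage and compared with untreated control cells.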

For test [4], the system named is A-375. The test is described as follows: Cell cycle arrest in human A375 cells assessed as accumulation at G0/G1 phase at 1 uM by FACS analysis. The test is classed as functional. In outline: as §2
(In flow cytometry, cells or beads pass a laser one at a time.)

Test [5] relates to A-375. The test is described as follows: Cell cycle arrest in human A375 cells assessed as accumulation at G2/M phase at 1 uM by FACS analysis. The test is classed as functional. In outline: as §2
Test [6] deals with A-375. The test is described as follows: Induction of apoptosis in human A375 cells assessed as cells in dub G1 phase at 1 uM after 24 hrs by FACS analysis. The test is classed as functional. The method in brief: as §2
The test system of test [7] is A-375. Nature of the test: Antitumor activity against human A375 cells assessed as cell viability at 1 uM after 24 hrs by MTT assay. The test is classed as functional, cell-based. For orientation: Formazan colour is commonly taken as a measure of viable cells.
Test [8] deals with A-375. The test is described as follows: Induction of apoptosis in human A375 cells assessed as caspase 3 activation at 1 uM after 24 hrs by fluorimetry. The test is classed as functional, cell-based. In outline:
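Caspase-3 activity in treated A375 cells was measured by fluorimetry relative to untreated cells.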

For `COc1cc2c(cc1OCCCCCCN1CCN(C(=O)c3ccccc3NCc3cc(OC)c(OC)c(OC)c3)CC1)N=C[C@@H]1CCCN1C2=O`, the GI50 in the test on A549 is 180 nM; in the test on HOP-62, 1900 nM; in the test on ZR-75-1, 180 nM; with MCF7, 140 nM; in test [1] it was 150 nM; in the test with KB, 150 nM. The GI50 stood at 170 nM in test [2]; 160 nM with PC-3; 170 nM in the test with A2780; 160 nM with COLO 205; 1800 nM in the test on SiHa.

In the case of `COc1cc2c(cc1OCCCN1CCN(C(=O)c3ccccc3NCc3ccncc3)CC1)N=C[C@@H]1CCCN1C2=O`, the GI50 in the test on A549 was 2000 nM; with HOP-62 it was 2200 nM; in the test with ZR-75-1 it was 180 nM; in the test with MCF7, 130 nM; in test [1] it was 170 nM; with KB, 150 nM. Besides, the GI50 in test [2] turned out to be 180 nM; with PC-3, 1800 nM; with A2780, 190 nM; in the test on COLO 205, 190 nM; with SiHa, 1800 nM.

With `COc1cc2c(cc1OCCCCCN1CCN(C(=O)c3cc(Cl)ccc3NCc3ccc4ccccc4c3)CC1)N=C[C@@H]1CCCN1C2=O`, the GI50 worked out at 2000 nM with A549; 2000 nM in the test with HOP-62; 180 nM with ZR-75-1; 140 nM with MCF7; 170 nM in test [1]; 140 nM in the test on KB. Also, the GI50 in test [2] is 170 nM; with PC-3, 170 nM; in the test with A2780, 180 nM; in the test on COLO 205 it was 29000 nM; with SiHa, 1800 nM.

As to `O=C(c1ccccc1NCc1coc2ccccc2c1=O)N1CCNCC1`, the Activity was 18.53% in the test with A-375 [3], 68.39% in the test on A-375 [4], 15.45% in the test with A-375 [5] and 1.15% in the test with A-375 [6]. Also, the result in the test with A-375 [7] was Active.

As to `COc1cc2c(cc1OCCCCCN1CCN(C(=O)c3cc(Cl)ccc3NCc3coc4ccccc4c3=O)CC1)N=C[C@@H]1CCCN1C2=O`, the GI50 in the test on A549 worked out at 170 nM; with HOP-62, 1800 nM; in the test with ZR-75-1 it was 160 nM; with MCF7 it was 150 nM; in [1], 170 nM; in the test with KB it was 160 nM. Besides, the GI50 in [2] came to 170 nM; in the test with PC-3, 160 nM; in the test on A2780, 180 nM; with COLO 205, 2300 nM; with SiHa, 160 nM.

Regarding `COc1cc2c(cc1OCCCCCN1CCN(C(=O)c3ccccc3NCc3ccncc3)CC1)N=C[C@@H]1CCCN1C2=O`, the GI50 in the test on A549 turned out to be 2000 nM; in the test with HOP-62, 2300 nM; in the test on ZR-75-1, 2000 nM; in the test on MCF7, 160 nM; in [1], 150 nM; in the test with KB it was 150 nM. For the same compound, the GI50 in [2] came out at 170 nM; in the test with PC-3, 170 nM; with A2780, 170 nM; in the test with COLO 205, 25000 nM; in the test with SiHa it was 1800 nM.

Consider `COc1cc2c(cc1OCCCN1CCN(C(=O)c3ccccc3NCc3cc(OC)c(OC)c(OC)c3)CC1)N=C[C@@H]1CCCN1C2=O`, for which the GI50 in the test with A549 worked out at 2000 nM; with HOP-62, 2100 nM; in the test with ZR-75-1 it was 170 nM; with MCF7 it was 140 nM; in test [1] it was 150 nM; in the test with KB it was 150 nM. Besides, the GI50 came out at 170 nM in [2]; 160 nM with PC-3; 180 nM in the test on A2780; 170 nM with COLO 205; 170 nM with SiHa.

As to `COc1cccc2c1C(=O)c1c(O)c3c(c(O)c1C2=O)C[C@@](O)(C(=O)CO)C[C@@H]3O[C@H]1C[C@H](N)[C@H](O)[C@H](C)O1` [DOXORUBICIN HYDROCHLORIDE], the GI50 with HOP-62 is 140 nM; in the test with MCF7 it was 170 nM; in test [1] it was 100 nM; with KB, 170 nM; in test [2] it was 170 nM; with A2780, 160 nM. Further, the values for the GI50 in the test on COLO 205 and with SiHa were 140 nM and 170 nM, respectively.

`COc1cc2c(cc1OCCCCCCN1CCN(C(=O)c3ccccc3NCc3ccncc3)CC1)N=C[C@@H]1CCCN1C2=O`: the GI50 was 2200 nM with A549; 25000 nM in the test with HOP-62; 2000 nM with ZR-75-1; 150 nM in the test on MCF7; 170 nM in [1]; 150 nM in the test with KB. The GI50 is 180 nM in test [2]; 1800 nM in the test with PC-3; 190 nM in the test with A2780; 2600 nM in the test on COLO 205; 1900 nM in the test on SiHa.

In the case of `COc1cc2c(cc1O)N=C[C@@H]1CCCN1C2=O`, the GI50 turned out to be 160 nM in the test with A549; 150 nM in the test with HOP-62; 170 nM in the test with MCF7; 170 nM in the test on KB; 160 nM in [2]; 200 nM in the test on PC-3. Besides, the GI50 with A2780 was found to be 140 nM; with COLO 205, 110 nM; with SiHa it was 170 nM. The Activity stood at 23.08% in the test with A-375 [3], 67.67% in the test with A-375 [4], 12.19% with A-375 [5] and 2.683% in the test with A-375 [6]. For the same compound, the outcome in the test on A-375 [8] and with A-375 [7] was Active.

`COc1cc2c(cc1OCCCCCN1CCN(C(=O)c3ccccc3NCc3cc(OC)c(OC)c(OC)c3)CC1)N=C[C@@H]1CCCN1C2=O`: the GI50 in the test on A549 stood at 1900 nM; in the test with HOP-62 it was 1900 nM; in the test on ZR-75-1, 160 nM; with MCF7, 140 nM; in test [1] it was 140 nM; with KB, 140 nM. Also, the GI50 in test [2] is 160 nM; in the test with PC-3, 140 nM; with A2780, 160 nM; in the test with COLO 205, 2200 nM; in the test on SiHa, 170 nM.

As for `O=C(c1ccccc1NCc1ccc2ccccc2c1)N1CCNCC1`, the Activity in the test with A-375 [3] turned out to be 14.56%; with A-375 [4], 72.22%; with A-375 [5], 14.78%; in the test on A-375 [6], 1.233%. For the same compound, in the test on A-375 [7], the result was Active.

As for `COc1cc2c(cc1OCCCCCN1CCN(C(=O)c3ccccc3NCc3coc4ccccc4c3=O)CC1)N=C[C@@H]1CCCN1C2=O`, the GI50 in the test on A549 came to 160 nM; in the test with HOP-62, 1800 nM; in the test with ZR-75-1 it was 160 nM; in the test with MCF7, 140 nM; in test [1] it was 160 nM; in the test with KB, 150 nM. The GI50 in test [2] was 170 nM; with PC-3 it was 140 nM; in the test on A2780, 180 nM; in the test on COLO 205, 2400 nM; in the test with SiHa, 130 nM. Further, the Activity with A-375 [3] is 13.34%; in the test on A-375 [4], 81.9%; in the test on A-375 [5], 6.68%; in the test on A-375 [6], 3.483%. Further, the result in the test on A-375 [8] and with A-375 [7] was Active.

For the compound `COc1cc2c(cc1OCCCCCCN1CCN(C(=O)c3ccccc3NCc3ccc4ccccc4c3)CC1)N=C[C@@H]1CCCN1C2=O`, the GI50 was 170 nM in the test with A549; 1900 nM in the test on HOP-62; 160 nM in the test on ZR-75-1; 140 nM in the test with MCF7; 160 nM in test [1]; 150 nM in the test on KB. Moreover, the GI50 stood at 170 nM in test [2]; 150 nM in the test on PC-3; 190 nM in the test with A2780; 180 nM with COLO 205; 150 nM in the test on SiHa.
